Source: ChEMBL document CHEMBL2331135, “New selective carbonic anhydrase IX inhibitors: synthesis and pharmacological evaluation of diarylpyrazole-benzenesulfonamides” (Bioorg Med Chem, 2013)
The source made the active and inactive calls. The rule behind the calls is not given here.

Legend:
[1] = target: Carbonic anhydrase 9 (Homo sapiens, UniProt Q16790); experiment: Inhibition of human carbonic anhydrase 9 preincubated for 10 mins by CO2 hydration stopped-flow assay
[2] = system: MDA-MB-231; experiment: Potentiation of doxorubicin-induced cytotoxicity against human MDA-MB-231 cells under normoxic condition at 1 uM after 72 hrs by MTS assay; assay type: functional, cell-based
[3] = system: MDA-MB-231; experiment: Cytotoxicity against human MDA-MB-231 cells after 72 hrs by MTS assay; conditions: MDA-MB-231, 72 h
[4] = system: MDA-MB-231; experiment: Potentiation of doxorubicin-induced cytotoxicity against human MDA-MB-231 cells under hypoxic condition at 1 uM after 72 hrs by MTS assay; assay type: functional, cell-based
Summary of the method: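 MDA-MB-231 cells (2×10^3 per well) were seeded in DMEM with 10% FCS, buffered with 22.3 mM bicarbonate, and moved to hypoxia (1% O2, 5% CO2, N2 balance). Cells were then held 72 h at 37 °C under hypoxia. Read-out was MTS, 1 h, A492. IC50 is the doxorubicin concentration giving 50% absorbance reduction. Data come from three independent experiments, six wells each.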

[5] = species on record: Homo sapiens; experiment: Selectivity ratio of Ki for human carbonic anhydrase 2 to Ki for human carbonic anhydrase 9
Summary of the method: (§1)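 Stopped-flow CO2 hydration assay using 0.2 mM phenol red read at 557 nm, in 10 mM Hepes pH 7.5 with 0.1 M Na2SO4. Substrate was CO2-saturated water at 25 °C. Enzyme and inhibitor were preincubated 10 min at room temperature, testing at least seven inhibitor concentrations, with dilutions going down to 0.01 nM. Ki came from Lineweaver-Burk plots, triplicates averaged. The ratios are hCA I or hCA II Ki divided by hCA IX Ki.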

[6] = species on record: Homo sapiens; experiment: Selectivity ratio of Ki for human carbonic anhydrase 1 to Ki for human carbonic anhydrase 9; summary of the method: as §1
[7] = target: Carbonic anhydrase 1 (Homo sapiens, UniProt P00915); experiment: Inhibition of human carbonic anhydrase 1 preincubated for 10 mins by CO2 hydration stopped-flow assay
[8] = target: Carbonic anhydrase 2 (Homo sapiens, UniProt P00918); experiment: Inhibition of human carbonic anhydrase 2 preincubated for 10 mins by CO2 hydration stopped-flow assay
[9] = system: MDA-MB-231; experiment: Ratio of IC50 for human MDA-MB-231 cells under hypoxic condition to IC50 for human MDA-MB-231 cells under normoxic condition; assay type: functional

Carbonic anhydrase 1, sequence (P00915 whole entry): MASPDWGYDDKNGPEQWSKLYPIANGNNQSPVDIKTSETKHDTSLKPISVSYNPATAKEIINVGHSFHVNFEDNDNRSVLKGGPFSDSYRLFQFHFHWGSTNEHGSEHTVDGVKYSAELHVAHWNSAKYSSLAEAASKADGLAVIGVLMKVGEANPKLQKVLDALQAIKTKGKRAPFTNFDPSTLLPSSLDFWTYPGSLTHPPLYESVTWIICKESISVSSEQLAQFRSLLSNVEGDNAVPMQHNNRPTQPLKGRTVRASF

Compound	Ki [1]	also measured
NS(=O)(=O)c1ccc(-n2nc(CO)cc2-c2ccc3ccccc3c2)cc1	0.017 µM	
COc1ccc2cc(-c3cc(CO)nn3-c3ccc(S(N)(=O)=O)cc3)ccc2c1	0.019 µM	Activity [2]: inactive; IC50 [3]: > 50 µM
COc1ccc2cc(-c3cc(CO)nn3-c3cccc(S(N)(=O)=O)c3)ccc2c1	0.029 µM	
NS(=O)(=O)c1ccc(-n2nc(-c3ccccc3)cc2CO)cc1	0.157 µM	
NS(=O)(=O)c1cccc(-n2nc(CO)cc2-c2ccc3ccccc3c2)c1	0.019 µM	Activity [2]: inactive; Activity [4]: Active; IC50 [3]: > 50 µM
NS(=O)(=O)c1ccc(-n2cc(CO)c(-c3ccc4ccccc4c3)n2)cc1	0.049 µM	
NS(=O)(=O)c1ccc(-n2nc(CO)cc2-c2cccc3ccccc23)cc1	0.254 µM	
NS(=O)(=O)c1ccc(-n2nc(CO)cc2-c2ccc3c(ccc4ccccc43)c2)cc1	1.86 µM	Ratio Ki [5]: > 5; Ratio Ki [6]: > 5; Ki [7]: > 10 µM; Ki [8]: > 10 µM
NS(=O)(=O)c1ccc(-n2nc(CO)cc2-c2cccnc2)cc1	0.013 µM	
NS(=O)(=O)c1ccc(-n2nc(CCO)cc2-c2ccccc2)cc1	0.023 µM	
COc1ccccc1-c1cc(CO)nn1-c1ccc(S(N)(=O)=O)cc1	0.032 µM	
N#Cc1ccc(-c2cc(CO)nn2-c2ccc(S(N)(=O)=O)cc2)cc1	0.027 µM	
NS(=O)(=O)c1ccc(-n2nc(CO)cc2-c2ccc(-c3ccccc3)cc2)cc1	0.027 µM	
COc1cccc(-c2cc(CO)nn2-c2ccc(S(N)(=O)=O)cc2)c1	0.026 µM	
NS(=O)(=O)c1ccc(-n2nc(-c3ccc4ccccc4c3)cc2CO)cc1	0.021 µM	
NS(=O)(=O)c1ccc(-n2nc(CO)cc2-c2ccc(Br)cc2)cc1	0.015 µM	Activity [2]: inactive; Activity [4]: Active; IC50 [3]: > 50 µM
Cc1ccc(-c2cc(CO)nn2-c2ccc(S(N)(=O)=O)cc2)cc1		Ratio Ki [5]: 8; Ratio Ki [6]: 69; Ki [7]: 1.51 µM; Ki [8]: 0.176 µM
NS(=O)(=O)c1cccc(-n2nc(CO)cc2-c2ccccc2)c1	0.031 µM	
NS(=O)(=O)c1ccc(-n2nc(CO)cc2-c2ccccc2)cc1	0.027 µM	
COc1ccc2cc(-c3cc(CO)nn3-c3ccc(S(N)(=O)=O)cc3)ccc2c1Br	0.03 µM	
COc1cccc2c1C(=O)c1c(O)c3c(c(O)c1C2=O)C[C@@](O)(C(=O)CO)C[C@@H]3O[C@H]1C[C@H](N)[C@H](O)[C@H](C)O1 [DOXORUBICIN]		Ratio IC50 [9]: 3
COc1ccc2cc(-c3nn(-c4ccc(S(N)(=O)=O)cc4)cc3CO)ccc2c1	0.048 µM	
NS(=O)(=O)c1ccc(-n2cc(CO)c(-c3ccccc3)n2)cc1	0.066 µM	
